Measurements: ChEMBL document CHEMBL1154198, “Chemical genetics of Plasmodium falciparum” (Nature, 2010)

Legend:
[1] = ST_JUDE: Cytotoxicity using luciferase to measure ATP as an indicator of the viability of human foreskin fibroblast cells (BJ); format: toxicity, cell-based
[2] = system: Plasmodium falciparum; experiment: ST_JUDE: Cytotoxicity against Plasmodium falciparum 3D7; format: functional, organism-based
How it was run: (§1)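 Asexual P. falciparum grown in human erythrocytes, exposed to compounds for 72 h, and growth read as the DNA quantity in treated versus control cultures. Dose-response run at 12 concentrations from 10 μM to 5 nM.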

[3] = system: Toxoplasma gondii; experiment: ST_JUDE: Growth inhibition of to Toxoplasma gondii, in human U-2OS cells, as measured by luciferase.; format: functional, organism-based; settings: RH, U2OS
How it was run: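 T. gondii parasites engineered to express luciferase; drug sensitivity read by luminescence.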

[4] = ST_JUDE: Cytotoxicity using luciferase to measure ATP as an indicator of the viability of human Burkitt''s lymphoma lymphoblast cells (Raji); format: toxicity, cell-based
[5] = system: Plasmodium falciparum; experiment: ST_JUDE: Cytotoxicity against Plasmodium falciparum W2; format: functional, organism-based
[6] = ST_JUDE: Cytotoxicity using luciferase to measure ATP as an indicator of the viability of human epithelial hepatocellular carcinoma cells (HepG2); format: toxicity, cell-based
[7] = system: Leishmania major; experiment: ST_JUDE: Cytotoxicity using Alamar Blue to measure viability of Leishmania major; format: functional, organism-based
How it was run: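 L. major promastigotes; drug susceptibility read with Alamar Blue.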

[8] = ST_JUDE: Cytotoxicity using luciferase to measure ATP as an indicator of the viability of human epithelial embryonic kidney cells (HEK293); format: toxicity, cell-based
[9] = system: Plasmodium falciparum; experiment: ST_JUDE: Plasmodium falciparum 3D7 EC50 (uM) as measured by SYBR green dye; format: functional, organism-based
[10] = system: Plasmodium falciparum; experiment: ST_JUDE: Cytotoxicity against Plasmodium falciparum K1; format: functional, organism-based; how it was run: as §1
[11] = system: Plasmodium falciparum; experiment: ST_JUDE: Cytotoxicity against Plasmodium falciparum D10 transfected with yeast DHOD; format: functional, organism-based
[12] = system: Plasmodium falciparum; experiment: ST_JUDE: Plasmodium falciparum K1 EC50 (uM) as measured by SYBR green dye; format: functional, organism-based
[13] = system: Plasmodium falciparum; experiment: ST_JUDE: Cytotoxicity against Plasmodium falciparum V1/S; format: functional, organism-based
[14] = system: Trypanosoma brucei; experiment: ST_JUDE: Cytotoxicity using luciferase to measure ATP as an indicator of the viability of Trypanosoma brucei; format: functional, organism-based
[15] = system: Plasmodium falciparum; experiment: ST_JUDE: Cytotoxicity against Plasmodium falciparum SB-A6; format: functional, organism-based
[16] = system: Plasmodium falciparum; experiment: ST_JUDE: Cytotoxicity against Plasmodium falciparum Dd2; format: functional, organism-based

Row | SMILES | EC50 [1] | EC50 [2] | EC50 [3] | EC50 [4] | EC50 [5] | EC50 [6] | EC50 [7] | EC50 [8] | EC50 [9] | EC50 [10] | EC50 [11] | EC50 [12] | EC50 [13] | EC50 [14] | EC50 [15] | EC50 [16]
1 | Cc1cccc(N2CCN(Cc3cc(Br)ccc3O)CC2)c1C | > 27.9 µM | 0.372 µM | > 15.3 µM | > 27.9 µM | > 7.16 µM | > 27.9 µM | > 11.9 µM | > 27.9 µM | 0.425 µM | 0.178 µM | 0.576 µM | 0.153 µM | 0.255 µM | > 26.7 µM | 0.699 µM | 0.521 µM
2 | COCCO/C(O)=C1\C(C)=NC2=C(C(=O)CC(c3ccc(OC)c(OC)c3)C2)C1c1ccccc1F (stereo not drawn) | > 39.9 µM | 0.498 µM | > 21.9 µM | > 39.9 µM | 1.35 µM | > 39.9 µM | > 17.1 µM | > 39.9 µM | 0.717 µM | 0.314 µM | 0.553 µM | 0.551 µM | 0.406 µM | > 38.3 µM | 0.313 µM | 0.97 µM
3 | CCCCCOc1ccc(N(C(C)=O)C2=C(N3CCOCC3)C(=O)c3ccccc3C2=O)cc1 | > 36.2 µM | 0.075 µM | > 19.8 µM | 3.26 µM | > 9.29 µM | 22.6 µM | > 15.5 µM | > 36.2 µM | 0.327 µM | 0.0775 µM | 0.0362 µM | 0.208 µM | 0.07 µM | 1.84 µM | 0.0596 µM | 1.47 µM
4 | CCO/C(O)=C1\C(C)=NC2=C(C(=O)CC(c3ccc(OC)c(OC)c3)C2)C1c1cccc(C)c1 (stereo not drawn) | > 40.6 µM | 1.1 µM | > 22.3 µM | > 40.6 µM | 0.816 µM | > 40.6 µM | > 17.4 µM | > 40.6 µM | 1.02 µM | 0.95 µM | 1.36 µM | 0.633 µM | 1.18 µM | > 39 µM | 0.602 µM | 2.08 µM
5 | CCc1ccc(S(=O)(=O)NC2=C/C(=N\c3ccccc3OC)C(=O)c3ccccc32)cc1 | 6.8 µM | 0.954 µM | > 21.8 µM | 2.76 µM | > 10.2 µM | 10.3 µM | > 17 µM | 9.01 µM | 0.277 µM | 0.377 µM | 0.406 µM | 0.149 µM | 0.327 µM | 1.98 µM | 0.531 µM | 0.677 µM
6 | CCCO/C(O)=C1\C(C)=NC2=C(C(=O)CC(c3ccc(OC)c(OC)c3)C2)C1c1ccccc1F (stereo not drawn) | 0.0018 µM | 0.111 µM | > 22.5 µM | > 41.1 µM | 0.0639 µM | > 41.1 µM | > 17.6 µM | 35.9 µM | 0.05 µM | 0.0825 µM | 0.0405 µM | 0.0517 µM | 0.106 µM | 6.57 µM | 0.0363 µM | 0.0894 µM
7 | Oc1ccc(Cl)cc1CN1CCN(c2cccc(C(F)(F)F)c2)CC1 | > 35.3 µM | 1.57 µM | > 19.4 µM | > 35.3 µM | > 9.07 µM | > 35.3 µM | > 15.1 µM | > 35.3 µM | 2.37 µM | 0.476 µM | 1.65 µM | 0.886 µM | 0.855 µM | > 33.9 µM | 2.13 µM | 1.55 µM
8 | CCCO/C(O)=C1\C(C)=NC2=C(C(=O)CC(c3ccc(OC)c(OC)c3)C2)C1c1ccccc1C (stereo not drawn) | > 41.3 µM | 0.134 µM | > 22.6 µM | > 41.3 µM | 0.0213 µM | > 41.3 µM | > 17.7 µM | > 41.3 µM | 0.308 µM | 0.11 µM | 0.0685 µM | 0.292 µM | 0.0982 µM | 6.57 µM | 0.0565 µM | 0.0898 µM
